H69AR growth 86K: blocks growth of human H69AR lung tumor cells. viability, % at 10 µM. H69AR lung tumor viability, ATP luminescence, 72 h; stronger effect = lower value. 85,000 tested, 6% active;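 active means viability at or below 40%; inactive means viability above 40%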;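 further: multidrug resistant small cell line overexpressing MRP-1 efflux transporter; 100% = mean luminescence of untreated control wells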
MT1-MMP txn act: MT1-MMP promoter transcription activation; activation factor at 10 µM; AID 750; 86,000 tested, 0.16% active; HT1080 MT1-MMP promoter luciferase reporter, luminescence, overnight; stronger effect = higher value;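 active means activation factor of at least 2 for MT1-MMP transcription at 10 µM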
Pyk2 oligo antag: antagonists of human Pyk2 oligomerization | AID 1347419 | 99,000 tested, 0.83% active | Q293 cells, Pyk2 FERM NanoBiT luminescence; stronger effect = lower value | z-score (the deposit names both 25 µM and 10 µM) | Q14289;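 active means Z-score of -3 or lower, scaled per plate to the spread of control and sample wells; inactive means z-score above -3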;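 further: negative z-score means lost luminescence so less FERM oligomerization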
Target sequence (Q14289 whole entry, looked up): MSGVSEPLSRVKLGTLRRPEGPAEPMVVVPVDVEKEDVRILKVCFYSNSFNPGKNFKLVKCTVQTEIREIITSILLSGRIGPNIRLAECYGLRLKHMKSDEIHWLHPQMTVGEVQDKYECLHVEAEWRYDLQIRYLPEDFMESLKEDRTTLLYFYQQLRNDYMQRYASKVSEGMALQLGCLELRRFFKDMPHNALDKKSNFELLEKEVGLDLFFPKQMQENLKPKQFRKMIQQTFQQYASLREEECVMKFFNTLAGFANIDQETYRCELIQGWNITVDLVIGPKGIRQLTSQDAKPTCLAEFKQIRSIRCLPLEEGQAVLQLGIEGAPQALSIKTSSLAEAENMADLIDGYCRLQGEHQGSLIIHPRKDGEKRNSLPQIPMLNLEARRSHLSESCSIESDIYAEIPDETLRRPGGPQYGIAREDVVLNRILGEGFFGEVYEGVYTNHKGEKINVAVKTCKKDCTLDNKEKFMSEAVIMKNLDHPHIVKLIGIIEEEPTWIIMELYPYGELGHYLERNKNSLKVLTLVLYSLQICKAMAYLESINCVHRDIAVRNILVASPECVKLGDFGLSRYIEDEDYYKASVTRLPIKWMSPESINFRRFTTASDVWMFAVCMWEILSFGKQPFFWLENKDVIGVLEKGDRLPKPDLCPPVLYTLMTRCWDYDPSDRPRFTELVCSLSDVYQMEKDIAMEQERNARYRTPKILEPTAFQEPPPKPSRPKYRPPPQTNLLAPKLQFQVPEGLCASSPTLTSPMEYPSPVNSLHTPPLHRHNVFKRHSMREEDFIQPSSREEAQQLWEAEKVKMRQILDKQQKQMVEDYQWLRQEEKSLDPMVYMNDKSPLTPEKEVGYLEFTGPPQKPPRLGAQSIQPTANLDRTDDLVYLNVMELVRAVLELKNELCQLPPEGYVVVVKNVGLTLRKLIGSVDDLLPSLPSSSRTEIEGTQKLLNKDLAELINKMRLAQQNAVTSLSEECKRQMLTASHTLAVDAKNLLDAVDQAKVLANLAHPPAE
Fibroblast inh: blocks proliferation of human lung fibroblasts; LL 47 human lung fibroblast viability, ATP luminescence; stronger effect = lower value; viability, % at 10 µM; 85,000 tested, 1.1% active;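 active means viability at or below 50% in the single dose screen; inactive means viability above 50%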;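 further: compound exposure lasted 72 h before the ATP readout; 100% = median luminescence of untreated cell-only wells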
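Times – overnight cell rest, 72 h compound treatment at 37 °C · Test system – human lung fibroblast line LL 47, low passage · Amount – 1,150 cells in each well · Controls – cell-only wells, no compound · Doses – 0.1% DMSO in all compound wells · Measured by – CellTiter-Glo luminescence · Buffer or medium – IMEM plus 15% FBS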
Jurkat tox 60K: cytotoxic compounds reducing Jurkat cell viability. 56,000 tested, 1.2% active. Jurkat E6.1 viability, ATP luminescence, 48 h. inhibition, % at 4 µM;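 active means inhibition above the mean inhibition of all tested compounds plus 3 SD, cut at about 28% in these data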
HUVEC inhibit: human endothelial cell proliferation inhibition; HUVEC proliferation, CellTiter-Glo luminescence, 72 h; stronger effect = lower value; viability, % at 10 µM (by protocol); 86,000 tested, 1.1% active; AID 648;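 active means viability at or below 30%; inactive means viability above 30%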;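 further: 100% = median luminescence of DMSO-only cell control wells on each plate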
An asterisk follows results filed as active; / = not tested or not shown. An excerpt weighted towards active compounds, which were near 5.9% of everything screened.

SMILES	H69AR growth 86K	MT1-MMP txn act	Pyk2 oligo antag	Fibroblast inh	Jurkat tox 60K	HUVEC inhibit
CCCCc1ccc(-c2ccc(Br)cc2)nc1	81.9	2*	-0.06	104.0	/	105.7
Cc1ccsc1/C=C/c1ccc2cccc(O)c2n1	17.7*	1.5	-0.28	44.9*	/	62.1
CCOC(=O)c1cccc(NC(=O)Nc2cc(OC)ccc2OC)c1	81.3	1.1	-3.38*	97.8	-1.4	100.6
O=C(CNCCC1=CCCCC1)Nc1ccc(N2CCCCCC2)cc1	0.2*	1.1	-0.28	23.5*	/	2.0*
CC(C(=O)NCc1ccco1)n1nc(-c2ccccc2)c2cc(Cl)ccc21 (centres undefined)	35.2*	1.1	/	81.6	-7.1	67.4
Cc1ccc(C)c(NC(=S)c2ccccn2)c1	2.7*	1.4	-0.23	79.7	/	87.5
Cc1ccccc1CN(c1ccc(C(=O)Nc2ccccc2C(=O)NCc2ccco2)cc1)S(C)(=O)=O	84.3	1.1	-3.57*	98.9	/	93.0
COC(=O)c1c(C)n(-c2ccccc2)c2ccc(O)cc12	18.7*	1.1	-2.48	91.8	11.3	41.7
CCCOc1ccc2oc(=O)c3c(c2c1)CCCN3C(=O)CN(C)Cc1ccccc1	85.5	1.1	-0.36	100.7	9.2	83.7
Cc1cc(NC(=O)NC2(C(F)(F)F)Oc3ccc(Cl)cc3O2)no1 (centres undefined)	/	1.3	0.46	/	/	/
CCOc1cc2[nH]c(=S)n(CCCN3CCN(C)CC3)c(=O)c2cc1OCC	95.0	1	/	98.7	/	86.2
CN(C)CCCN1c2ccccc2CCc2ccccc21	81.4	1.2	/	82.7	/	88.0
COC(=O)C1=C(C)NC(C)=C(C(=O)OC)C1c1ccccc1[N+](=O)[O-]	8.5*	1.3	/	55.9	/	80.6
N#Cc1nc(-c2ccc(OCc3ccccc3Cl)cc2)oc1NCCCn1ccnc1	94.4	1.1	/	61.6	-0.3	2.6*
Cc1ccc(-c2nc(CSCC(=O)NCc3cccnc3)c(C)o2)cc1	93.6	1	1.24	/	13.5	106.8
CCS(=O)(=O)N1CCN(c2ccc([N+](=O)[O-])c(N3CCOCC3)c2)CC1	/	/	-0.74	/	/	/
Cc1ccc(CNc2ccc3c(c2)OCO3)c(C)c1	29.8*	1.6	/	94.6	8.8	61.5
O=C(O)C1CCCCC1C(=O)NCc1ccccc1 (centres undefined)	93.9	2*	-0.16	101.9	/	109.5
Cc1ccc(-n2c(SCC(=O)Nc3ccc4c(c3)OCO4)nnc2-c2cccs2)cc1	9.2*	1.1	-1.84	33.3*	5.8	66.8
CCOC(=O)c1c(NC(=O)CSc2n[nH]c(-c3ccco3)n2)sc(C)c1C	79.8	1.1	-0.02	95.9	7.2	88.8
c1ccc(-c2nc(N3CCCCCC3)c3ccccc3n2)nc1	7.6*	0.6	-0.42	36.6*	72.2*	57.5
N#CC1=C(N)SC(N)=C(C#N)C1Cc1ccccc1	16.6*	1.1	0.4	93.7	5.4	73.1
CC1C(=O)CC(c2ccccc2)N(C)C1c1ccccc1 (centres undefined)	71.6	1.1	/	97.7	-1.1	97.0
COCCN1Cc2cccc(C(=O)Nc3ccc(S(=O)(=O)N4CCCCCC4)cc3)c2C1=O	25.0*	1.2	/	78.9	-4.5	47.4
CCSc1nc(-c2cccs2)nc2c1c(=O)n(C)c(=O)n2C	51.2	1.1	/	87.1	-4.4	93.1
SMILES	H69AR growth 86K	MT1-MMP txn act	Pyk2 oligo antag	Fibroblast inh	Jurkat tox 60K	HUVEC inhibit
CC(C)(C)NC(=O)C(c1ccccn1)N(C(=O)C1CSC(=O)C1)c1ccc(F)cc1 (centres undefined)	94.3	1.1	0.38	101.4	/	104.7
COc1cc(C)nc(N2CCCC(C(=O)Nc3cccc(Cl)c3Cl)C2)n1 (centres undefined)	11.0*	1.2	0.83	70.4	/	59.8
CSc1ccc(CNc2cccc3ccccc23)cc1	/	/	-4.33*	/	/	/
O=[N+]([O-])c1ccc(-c2nc(-c3cccs3)c(-c3cccs3)[nH]2)cc1	/	/	-4.17*	/	/	/
COc1ccc(NC(=O)CSC2CC(=O)N(c3ccc4c(c3)OCCO4)C2=O)cc1 (centres undefined)	86.3	1	0.35	106.9	6.1	100.5
C=C(C)COc1ccc(-c2[nH]ncc2-c2ccc(OC)c(OC)c2)c(O)c1	/	1.1	-1.73	45.7*	65.3*	44.6
CCC1=C2CC[C@H]3C(=O)N(C)C(=O)[C@H]3[C@H]2[C@@]2(Cc3ccccc3)C(=NCC3CC3)OC(=O)N2C1=O	/	1.3	/	/	/	/
CCCc1cc(Nc2ccccc2OCC)n2ncnc2n1	90.3	1.1	0.96	96.3	/	92.8
CN(C)C(=O)NC(Nc1ccc(Cl)cc1Cl)C(Cl)(Cl)Cl (centres undefined)	/	/	-1.31	/	/	/
COc1ccc(N=CC2=C(O)c3ccccc3C2=O)cc1	34.9*	/	-0.5	104.5	/	83.2
COc1ccccc1N/C(N)=N/c1nc(CSc2ccc(C)cc2)cc(=O)[nH]1	22.9*	1	-0.05	/	8.8	59.1
N#C/C(=N\Nc1ccccc1F)C(=N)N1CCCCC1	107.2	2*	-0.25	101.3	/	90.0
CCCCNC(=O)NC1(C(F)(F)F)Oc2ccccc2O1	21.9*	1.2	0.3	93.3	/	63.8
O=C(Nc1ccccc1C(=O)O)c1ccc(Br)o1	94.2	1.2	-0.23	111.0	/	98.7
Cc1ccccc1C(=O)NC(C(=O)Nc1nc2c(s1)CCCC2)C(C)C (centres undefined)	/	/	-1.26	/	/	/
COc1ccc(CNC(=O)Nc2cccc3ccccc23)cc1	97.6	1.5	-0.18	102.8	/	81.2
CC(C)(Oc1ccc(Cl)cc1)C(=O)N/N=C/c1cn[nH]c1-c1ccccc1	/	/	0.28	/	/	/
O=S(=O)(c1ccc(Cl)cc1)N1CCC(n2cnc3cc(C(F)(F)F)ccc32)CC1	34.8*	1.4	-0.57	102.7	/	94.3
CCOC(=O)c1cc2sccc2n1CC(=O)N1c2ccccc2CC1C (centres undefined)	4.7*	1.1	-1.57	68.8	/	11.6*
CC(C)(C)C1CCc2c(sc(NC(=O)CSc3nnc(-c4ccccc4)o3)c2C#N)C1 (centres undefined)	/	/	-0.03	/	/	/
Cc1ccsc1/C=C/c1ccc2ccccc2n1	/	/	0.22	/	/	/
CCCCCOC(=O)Cn1c(SCC(=O)Nc2ccccc2)nc2c1c(=O)[nH]c(=O)n2C	31.5*	1.2	-0.05	96.8	-1.7	77.1
COc1ccc(Cl)cc1N1Cc2ccccc2C1	99.8	1.7	-1.14	96.0	/	89.6
CC1(C)Cc2c(C#N)c(N3CCN(C(=O)c4ccco4)CC3)nc(-c3ccco3)c2CS1	/	1.1	1.43	/	/	/
CC(=O)N1CCc2cc(S(=O)(=O)NC(CC(C)C)C(=O)N3CCn4c3nc3ccccc34)ccc21 (centres undefined)	94.5	1	-3.72*	94.8	-5.4	91.3
